# Assay results published in paper PMC10405366 (Molecular pharmaceutics, 2023).
# Assays:
# [1] = system: OVCAR8; assay: 2D foci assay; format: cell-based, human; settings: OVCAR8, 50 nM for 8 h, two weeks colony formation, relative to vehicle
# Outline: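 Cells were seeded at 200 per 60 mm dish and left to attach overnight. They were then exposed for 8 h to test compound (50 nM), DMSO vehicle or paclitaxel (10 nM). Medium was replaced and cells grew drug-free for about two weeks (15 days). Colonies were fixed in 4% paraformaldehyde, stained with 0.05% crystal violet, imaged and counted. There were three biological replicates, compared with vehicle by Dunnett's test.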
# [2] = Mouse pharmacokinetics, plasma LC-MS/MS; format: in vivo; settings: female C57BL/6 mice
# [3] = system: female athymic nude (nu/nu) mice; assay: Tolerability study: serum chemistry; format: in vivo, mouse
# Outline: (§1)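 Athymic nude mice (n = 5 per group) received test compound or the Tween80:Captex200:saline vehicle IP every 2 days for 14 days. About 2–4 h after the last dose, mice were killed with CO2 and blood was drawn by cardiac puncture. Complete blood counts and serum chemistry were run by a pathology core. Values are given as means ± SD, n = 3–5.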
# [4] = system: MDA-MB-435; assay: Cell viability assay; format: cell-based, human; settings: MDA-MB-435
# Outline: (§2)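 RPMI1640 (OVCAR3, OVCAR4, MDA-MB-435) or DMEM (OVCAR8, MDA-MB-231) was used, with 10% FBS and penicillin/streptomycin. Cells were STR-validated and kept below 20 passages. Cells were plated at 5000 per well overnight, then given test compound at final 0.95–250 nM (nine levels, 0.5% DMSO) for 72 h at 37 °C. Viability was read by CellTiter-Blue absorbance, and IC50 was taken relative to DMSO. Paclitaxel (0.39–100 nM) was the control, with three biological replicates.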
# [5] = system: MDA-MB-231; assay: Cell viability assay; format: cell-based, human; settings: MDA-MB-231
# Outline: as §2
# [6] = system: female athymic nude (nu/nu) mice; assay: Tolerability study: hematology; format: in vivo, mouse
# Outline: as §1
# [7] = 0.10 mg/kg IP every 2 days, 14 days
# [8] = 0.25 mg/kg IP every 2 days, 14 days
# [9] = 0.50 mg/kg IP every 2 days, removed day 13
# [10] = 1.00 mg/kg IP every 2 days, removed at 8 days
structure (smiles),measurement,setting,value
CN1C(=O)[C@]23SS[C@@]1(C)C(=O)N2[C@H]1Nc2ccccc2[C@@]1([C@@]12c4ccccc4N[C@@H]1N1C(=O)[C@@]4(C)SS[C@]1(C(=O)N4C)[C@H]2O)[C@@H]3O [verticillin A],foci formation,[1],completely abrogated foci formation
same,plasma concentration,"[2]; IP 0.25 mg/kg, most results just above the lower limit",1 to 1000 nM
same,plasma concentration,"[2]; IV 0.25 mg/kg, most results just above the lower limit",1 to 1000 nM
same,plasma concentration,"[2]; oral gavage 2.5 mg/kg, linear range 1–1000 nM",BLOQ
same,ALP,[3]; [7],163 ± 27 U/L
same,ALT,[3]; [7],38 ± 6 U/L
same,AST,[3]; [7],98 ± 16 U/L
same,BUN,[3]; [7],18 ± 3 mg/dL
same,GGT,[3]; [7],5 ± 0 U/L
same,albumin,[3]; [7],3.5 ± 0.3 g/dL
same,amylase,[3]; [7],1153 ± 176 U/L
same,calcium,[3]; [7],11.8 ± 0.4 mg/dL
same,cholesterol,[3]; [7],144 ± 16 mg/dL
same,creatine kinase,[3]; [7],241 ± 85 U/L
same,creatinine,[3]; [7],0.56 ± 0.03 mg/dL
same,globulin,[3]; [7],2.2 ± 0.4 g/dL
same,glucose,[3]; [7],191 ± 42 mg/dL
same,lipase,[3]; [7],43 ± 15 U/L
same,phosphorous,[3]; [7],12.8 ± 1.1 mg/dL
same,total bilirubin,[3]; [7],0.4 ± 0.1 mg/dL
same,total protein,[3]; [7],5.6 ± 0.4 g/dL
same,triglyceride,[3]; [7],202 ± 42 mg/dL
same,ALP,[3]; [8],141 ± 14 U/L
same,ALT,[3]; [8],46 ± 13 U/L
same,AST,[3]; [8],112 ± 19 U/L
same,BUN,[3]; [8],17 ± 4 mg/dL
same,GGT,[3]; [8],3 ± 1 U/L
same,albumin,[3]; [8],3.3 ± 0.2 g/dL
same,amylase,[3]; [8],1189 ± 89 U/L
same,calcium,[3]; [8],11.6 ± 0.5 mg/dL
same,cholesterol,[3]; [8],141 ± 10 mg/dL
same,creatine kinase,[3]; [8],237 ± 60 U/L
same,creatinine,[3]; [8],0.21 ± 0.7 mg/dL
same,globulin,[3]; [8],2.1 ± 0.3 g/dL
same,glucose,[3]; [8],187 ± 33 mg/dL
same,lipase,[3]; [8],71 ± 4 U/L
same,phosphorous,[3]; [8],14.0 ± 1.0 mg/dL
same,total bilirubin,[3]; [8],0.3 ± 0.0 mg/dL
same,total protein,[3]; [8],5.5 ± 0.4 g/dL
same,triglyceride,[3]; [8],236 ± 52 mg/dL
same,ALP,[3]; [9],92 ± 19 U/L
same,ALT,[3]; [9],55 ± 23 U/L
same,AST,[3]; [9],201 ± 51 U/L
same,BUN,[3]; [9],26 ± 3 mg/dL
same,GGT,[3]; [9],7 ± 2 U/L
same,albumin,[3]; [9],3.2 ± 0.2 g/dL
same,amylase,[3]; [9],1397 ± 318 U/L
same,calcium,[3]; [9],11.7 ± 0.4 mg/dL
same,cholesterol,[3]; [9],124 ± 22 mg/dL
same,creatine kinase,[3]; [9],302 ± 65 U/L
same,creatinine,[3]; [9],0.36 ± 0.03 mg/dL
same,globulin,[3]; [9],2.1 ± 0.2 g/dL
same,glucose,[3]; [9],176 ± 19 mg/dL
same,phosphorous,[3]; [9],16.4 ± 2.3 mg/dL
same,total bilirubin,[3]; [9],0.4 ± 0.2 mg/dL
same,total protein,[3]; [9],5.3 ± 0.3 g/dL
same,triglyceride,[3]; [9],187 ± 139 mg/dL
same,ALP,[3]; [10],70 ± 61 U/L
same,ALT,[3]; [10],44 ± 8 U/L
same,AST,[3]; [10],225 ± 68 U/L
same,BUN,[3]; [10],25 ± 4 mg/dL
same,GGT,[3]; [10],7 ± 3 U/L
same,albumin,[3]; [10],2.1 ± 0.9 g/dL
same,amylase,[3]; [10],1213 ± 149 U/L
same,calcium,[3]; [10],11.4 ± 0.4 mg/dL
same,cholesterol,[3]; [10],90 ± 26 mg/dL
same,creatine kinase,[3]; [10],498 ± 184 U/L
same,creatinine,[3]; [10],0.30 ± 0.12 mg/dL
same,globulin,[3]; [10],2.9 ± 1.0 g/dL
same,glucose,[3]; [10],116 ± 17 mg/dL
same,lipase,[3]; [10],52 ± 22 U/L
same,phosphorous,[3]; [10],10.6 ± 6.8 mg/dL
same,total bilirubin,[3]; [10],0.3 ± 0.0 mg/dL
same,total protein,[3]; [10],5.0 ± 0.4 g/dL
same,triglyceride,[3]; [10],114 ± 20 mg/dL
same,cytotoxic activity,[4],pronounced cytotoxic activities
same,cytotoxic activity,[5],pronounced cytotoxic activities
same,MCH,[6]; [7],14.6 ± 0.2 pg
same,MCHC,[6]; [7],32.7 ± 0.7 g/dL
same,MCV,[6]; [7],44.6 ± 0.2 fL
same,MPV,[6]; [7],7.9 ± 0.1 fL
same,PCT,[6]; [7],0.701 ± 0.065%
same,PDW,[6]; [7],47.4 ± 1.9%
same,RBC,[6]; [7],9.89 ± 0.33 M/μL
same,RDW,[6]; [7],13.8 ± 0.5%
same,Reticulocyte #,[6]; [7],0 ± 0 K/μL
same,WBC #,[6]; [7],6.01 ± 1.29 K/μL
same,basophil #,[6]; [7],0.02 ± 0.01 K/μL
same,eosinophil #,[6]; [7],0.02 ± 0.02 K/μL
same,hematocrit,[6]; [7],44.1 ± 1.4%
same,hemoglobin,[6]; [7],14.4 ± 0.3 g/dL
same,lymphocyte #,[6]; [7],3.94 ± 1.16 K/μL
same,monocyte #,[6]; [7],0.37 ± 0.09 K/μL
same,neutrophil #,[6]; [7],1.65 ± 0.15 K/μL
same,nucleated RBCs #,[6]; [7],0 ± 0 K/μL
same,platelet #,[6]; [7],892 ± 74 K/μL
same,reticulocyte,[6]; [7],0 ± 0%
same,MCH,[6]; [8],15.2 ± 0.4 pg
same,MCHC,[6]; [8],32.6 ± 1.2 g/dL
same,MCV,[6]; [8],46.8 ± 1.0 fL
same,MPV,[6]; [8],7.6 ± 1.1 fL
same,PCT,[6]; [8],0.735 ± 0.147%
same,PDW,[6]; [8],48.7 ± 0.8%
same,RBC,[6]; [8],9.28 ± 0.81 M/μL
same,RDW,[6]; [8],14.2 ± 0.4%
same,Reticulocyte #,[6]; [8],8.6 ± 8.3 K/μL
same,WBC #,[6]; [8],4.22 ± 1.68 K/μL
same,basophil #,[6]; [8],0.01 ± 0.01 K/μL
same,eosinophil #,[6]; [8],0.02 ± 0.01 K/μL
same,hematocrit,[6]; [8],43.5 ± 4.0%
same,hemoglobin,[6]; [8],14.2 ± 1.3 g/dL
same,lymphocyte #,[6]; [8],1.72 ± 0.76 K/μL
same,monocyte #,[6]; [8],0.18 ± 0.06 K/μL
same,neutrophil #,[6]; [8],2.30 ± 0.98 K/μL
same,nucleated RBCs #,[6]; [8],0 ± 0 K/μL
same,platelet #,[6]; [8],964 ± 203 K/μL
same,reticulocyte,[6]; [8],0.10 ± 0.09%
same,MCH,[6]; [10],15.4 ± 0.3 pg
same,MCHC,[6]; [10],33.7 ± 0.7 g/dL
same,MCV,[6]; [10],45.5 ± 0.6 fL
same,MPV,[6]; [10],7.7 ± 0.2 fL
same,PCT,[6]; [10],0.815 ± 0.096%
same,PDW,[6]; [10],47.3 ± 1.7%
same,RBC,[6]; [10],9.79 ± 0.75 M/μL
same,RDW,[6]; [10],16.2 ± 0.9%
same,Reticulocyte #,[6]; [10],0 ± 0 K/μL
same,WBC #,[6]; [10],5.97 ± 1.67 K/μL
same,basophil #,[6]; [10],0.01 ± 0.01 K/μL
same,eosinophil #,[6]; [10],0.03 ± 0.01 K/μL
same,hematocrit,[6]; [10],44.6 ± 3.4%
same,hemoglobin,[6]; [10],15.0 ± 1.0 g/dL
same,lymphocyte #,[6]; [10],1.63 ± 1.19 K/μL
same,monocyte #,[6]; [10],0.21 ± 0.29 K/μL
same,neutrophil #,[6]; [10],4.09 ± 1.30 K/μL
same,nucleated RBCs #,[6]; [10],0 ± 0 K/μL
same,platelet #,[6]; [10],1057 ± 146 K/μL
same,reticulocyte,[6]; [10],0 ± 0%
